Results published in article PMC3137751 (Biochemistry, 2010).
Changes are numbered by the printed parent chain. Values joined by “and” are separate entries in the source; they are usually repeats but may differ in a detail not shown here. Equal values may be shown once. Marks after values point to notes of the source that are not given here.

Legend:
[1] = molecular target: T1, wild-type IDH1/IDH2 enzyme (Saccharomyces cerevisiae, UniProt P28241+P28834); assay: Ligand protection from diamide-induced inactivation; assay type: biochemical, yeast
T1 sequence (P28834 12-360): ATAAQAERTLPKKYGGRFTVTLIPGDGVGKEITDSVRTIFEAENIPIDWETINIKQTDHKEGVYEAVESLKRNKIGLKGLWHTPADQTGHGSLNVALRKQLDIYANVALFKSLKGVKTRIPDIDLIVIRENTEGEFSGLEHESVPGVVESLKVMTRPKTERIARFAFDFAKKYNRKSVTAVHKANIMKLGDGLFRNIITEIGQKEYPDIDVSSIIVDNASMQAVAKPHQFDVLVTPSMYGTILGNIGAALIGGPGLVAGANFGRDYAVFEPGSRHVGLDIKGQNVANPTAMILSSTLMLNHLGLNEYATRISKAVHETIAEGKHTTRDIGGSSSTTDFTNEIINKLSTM
T1 sequence (P28241 16-369): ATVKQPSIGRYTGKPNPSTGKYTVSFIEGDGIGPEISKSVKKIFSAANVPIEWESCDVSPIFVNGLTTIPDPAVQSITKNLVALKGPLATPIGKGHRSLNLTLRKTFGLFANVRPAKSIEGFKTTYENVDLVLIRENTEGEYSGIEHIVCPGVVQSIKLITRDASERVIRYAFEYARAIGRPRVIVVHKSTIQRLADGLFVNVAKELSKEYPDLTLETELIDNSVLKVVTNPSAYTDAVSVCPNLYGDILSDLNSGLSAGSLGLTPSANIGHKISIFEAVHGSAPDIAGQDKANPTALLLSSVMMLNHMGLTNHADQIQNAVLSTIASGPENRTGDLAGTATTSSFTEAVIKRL

^-5IDH1/IDH2 enzyme = molecular target: T2, ^-5IDH1/IDH2 enzyme (Saccharomyces cerevisiae, UniProt P28241+P28834); assay: as above; assay type: biochemical, yeast
T2 sequence (P28834 17-360 limits assumed): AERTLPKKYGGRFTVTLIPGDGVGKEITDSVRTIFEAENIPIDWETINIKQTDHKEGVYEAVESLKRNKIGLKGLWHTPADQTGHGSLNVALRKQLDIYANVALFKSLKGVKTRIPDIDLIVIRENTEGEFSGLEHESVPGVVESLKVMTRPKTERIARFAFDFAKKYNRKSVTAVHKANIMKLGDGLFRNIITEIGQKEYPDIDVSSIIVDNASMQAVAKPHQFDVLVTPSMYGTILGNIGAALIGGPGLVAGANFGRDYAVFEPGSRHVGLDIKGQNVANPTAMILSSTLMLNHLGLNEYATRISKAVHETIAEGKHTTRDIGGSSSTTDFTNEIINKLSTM
T2 sequence (P28241 16-369): T1 sequence (P28241 16-369)

[2] = molecular target: ^-5IDH1^D168K/IDH2 enzyme (tetrameric) (Saccharomyces cerevisiae, UniProt P28241+P28834, D179K); assay: Diamide inhibition of catalytic activity; assay type: biochemical, yeast
[3] = molecular target: ^-5IDH1^G15D/IDH2 enzyme (tetrameric) (Saccharomyces cerevisiae, UniProt P28241+P28834, G26D); assay: Diamide inhibition of catalytic activity; assay type: biochemical, yeast
[4] = molecular target: T3, IDH1/IDH2 enzyme (wild-type, octameric) (Saccharomyces cerevisiae, UniProt P28241+P28834); assay: Diamide inhibition of catalytic activity; assay type: biochemical, yeast
T3 sequence (P28834 12-360): T1 sequence (P28834 12-360)
T3 sequence (P28241 16-369): T1 sequence (P28241 16-369)
Method in brief: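 Purified His-tagged enzyme (E. coli BL21-Gold (DE3), IPTG-induced, Ni-NTA purified) at 1 μM in 50 mM Tris-HCl pH 7.4 is held 2 h on ice with a range of diamide concentrations from a fresh water stock. Activity is then assayed (40 mM Tris-HCl pH 7.4, 1 mM D-isocitrate, 4 mM MgCl2, 0.5 mM NAD+; NADH formation, 24 °C). Untreated activity is set as 100%, and the 50% value is read from the graphs.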

IDH1^G15D/IDH2 enzyme = molecular target: T4, IDH1^G15D/IDH2 enzyme (Saccharomyces cerevisiae, UniProt P28241+P28834, G26D); assay type: biochemical, yeast; details: 10 μM diamide, 2 h
T4 sequence (P28834 12-360 G26D): T1 sequence (P28834 12-360) with G15D
T4 sequence (P28241 16-369): T1 sequence (P28241 16-369)

[5] = molecular target: ^-5IDH1/IDH2 enzyme (truncated, octameric) (Saccharomyces cerevisiae, UniProt P28241+P28834); assay: Diamide inhibition of catalytic activity; assay type: biochemical, yeast
[6] = molecular target: IDH1^G15D/IDH2 enzyme (tetrameric) (Saccharomyces cerevisiae, UniProt P28241+P28834, G26D); assay: Diamide inhibition of catalytic activity; assay type: biochemical, yeast
IDH1/IDH2 enzyme = molecular target: T5, IDH1/IDH2 enzyme (Saccharomyces cerevisiae, UniProt P28241+P28834); assay type: biochemical, yeast; details: no or low concentration (10 μM) of diamide, 2 h
T5 sequence (P28834 12-360): T1 sequence (P28834 12-360)
T5 sequence (P28241 16-369): T1 sequence (P28241 16-369)
Method in brief: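 Affinity-purified His-tagged enzyme (1 μM in 50 mM Tris-HCl pH 7.4) is treated 2 h on ice with 0 or 10 μM diamide. Then 3.5 μg samples are run on […] and stained with Coomassie blue to see the IDH2 Cys-150 disulfide band.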

cross-linking = molecular target: the molecule itself; assay: cross-linking
[7] = tested on: Yeast NAD+-specific isocitrate dehydrogenase (IDH); assay: Kinetic analyses: isocitrate saturation velocity curves of purified IDH enzymes; assay type: biochemical
Method in brief: (§1)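 His-tagged IDH purified by Ni2+-NTA, stored at −20 °C in elution buffer with 20% glycerol, quantified by A280. Assays at 24 °C used 40 mM Tris-HCl pH 7.4, 4 mM MgCl2 and 0.5 mM NAD+. D-isocitrate was varied 0–5 mM, with or without 100 μM AMP, and NADH formation was followed. Apparent S0.5 and Hill coefficients came from saturation curves, Vmax as maximum velocity per mg, over two independent experiments.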

[8] = molecular target: T6, Yeast NAD+-specific isocitrate dehydrogenase (IDH) (Saccharomyces cerevisiae, UniProt P28241+P28834); assay: as above; assay type: biochemical; details: 100 μM AMP
T6 sequence (P28834 12-360): T1 sequence (P28834 12-360)
T6 sequence (P28241 16-369): T1 sequence (P28241 16-369)
Method in brief: as §1

[9] = 2 h, read-out: reduction in activity

Chain of ^-5IDH1^D168K/IDH2 enzyme (tetrameric) (P28834 17-360 D179K, one chain of several): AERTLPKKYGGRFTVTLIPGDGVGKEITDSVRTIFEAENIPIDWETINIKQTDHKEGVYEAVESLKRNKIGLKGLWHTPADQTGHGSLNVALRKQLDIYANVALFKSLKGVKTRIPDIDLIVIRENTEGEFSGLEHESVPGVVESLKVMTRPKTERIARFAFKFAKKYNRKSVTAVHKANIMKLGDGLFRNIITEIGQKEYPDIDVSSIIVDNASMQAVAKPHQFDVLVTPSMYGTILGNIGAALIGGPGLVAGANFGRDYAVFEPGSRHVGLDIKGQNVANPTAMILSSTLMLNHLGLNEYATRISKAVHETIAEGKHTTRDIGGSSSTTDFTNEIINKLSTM
Chain of ^-5IDH1^G15D/IDH2 enzyme (tetrameric) (P28834 17-360 G26D, one chain of several): as the sequence (P28834 17-360 D179K, one chain of several) above, with G10D, K163D counted along it
Chain of IDH1^G15D/IDH2 enzyme (tetrameric) (P28834 12-360 G26D, one chain of several): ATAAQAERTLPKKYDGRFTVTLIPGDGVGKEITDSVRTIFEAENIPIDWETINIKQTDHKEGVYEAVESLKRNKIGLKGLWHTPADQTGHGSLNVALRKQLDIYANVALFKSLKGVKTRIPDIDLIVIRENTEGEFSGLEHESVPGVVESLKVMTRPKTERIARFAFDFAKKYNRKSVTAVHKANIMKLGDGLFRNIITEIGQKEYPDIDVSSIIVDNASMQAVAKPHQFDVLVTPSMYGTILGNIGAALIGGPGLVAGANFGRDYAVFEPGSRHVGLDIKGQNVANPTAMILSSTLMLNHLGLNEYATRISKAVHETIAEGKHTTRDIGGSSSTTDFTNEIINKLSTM

## O=C(O)CC(O)(CC(=O)O)C(=O)O [citrate]
[1]; 100 mM citrate, 4 mM MgCl2, 100 μM AMP for 15 min before 0.5 mM diamide
  effect of citrate preincubation on diamide inhibition: no inhibition by diamide was observed
^-5IDH1/IDH2 enzyme; increasing citrate (0 to 100 mM), 4 mM MgCl2, 100 μM AMP before 0.16 mM diamide
  effect of citrate preincubation on diamide inhibition: essentially no effect

## CN(C)C(=O)/N=N/C(=O)N(C)C [diamide]
[2]
  IC50: 13 µM
[1]; [9]
  inhibition at 500 µM: 63%
[3]
  IC50: 7.5 µM
[4]
  IC50: 500 µM
IDH1^G15D/IDH2 enzyme
  formation of IDH2 Cys-150 disulfide bond: most of the IDH2 subunit is present as the disulfide bond form
[5]
  IC50: 160 µM
[5]; ^-5IDH1/IDH2 vs IDH1/IDH2, 120 min
  increase in sensitivity to diamide relative to the IDH1/IDH2 enzyme: ~ 3 fold and 3 fold
[6]
  IC50: 6.5 µM
IDH1/IDH2 enzyme
  formation of IDH2 Cys-150 disulfide bond: no formation of this bond
^-5IDH1/IDH2 enzyme; [9]
  inhibition at 160 µM: 43%

B1: IDH2 subunit (natural protein, yeast)
chain: T1 sequence (P28241 16-369)
cross-linking
  binding result: binds

B2: IDH1/IDH2: wild-type yeast NAD+-specific isocitrate dehydrogenase, octamer of IDH1 and IDH2 subunits, histidine tag on IDH1 (protein)
chain 1: T1 sequence (P28834 12-360)
chain 2: T1 sequence (P28241 16-369)
modifications: left off: histidine tag, C-terminal, kept
[7]; absence of AMP
  Hill coef. with respect to isocitrate, − AMP: 3.1
[7]; isocitrate velocity saturation curve, presence of 100 μM AMP
  Vmax (apparent), + AMP: 32.3/32.3 (±0.7/0.4) ^b units/mg
[7]; presence of 100 μM AMP
  Hill coef. with respect to isocitrate, + AMP: 3.5
[8]
  increase in the apparent affinity for isocitrate in the presence of AMP: ~ 5 fold
